Measured values reported in ChEMBL document CHEMBL5055634 (J Med Chem, 2021).
Active and inactive are the calls of the source. The rule behind the calls is not given here.

Tests used:
[1] = Induction of NO production aqueous solution assessed as nitrite level at 80 uM measured after 1 hr of white light irradiation by griess reagent based assay; type: functional
Procedure, shortened: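 Griess assay. Aqueous compound at 160 μM was mixed 1:1 with Griess reagent, giving 80 μM, in a quartz cuvette. The mix was irradiated with a 300 W tungsten lamp at 40 cm for 15 min, 1 h or 2 h. Absorbance was read at 540 nm and nitrite quantified against a NaNO2 standard curve (5–50 μM).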

DU-145 [2] = test: […] against human DU-145 cells assessed as reduction in cell viability by measuring difference in IC50 pretreated for 24 hrs followed by white light irradiation for 1 hr further incubated for 48 hrs in drug free medium by MTT assay; type: functional, cell-based
Procedure, shortened: (§1)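 Prostate cells were treated for 24 h, irradiated 1 h with white or blue light (dark-kept comparison), then incubated 48 h in drug-free medium.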

DU-145 [3] = test: […] against human DU-145 cells assessed as reduction in cell viability by measuring difference in IC50 pretreated for 24 hrs followed by blue light irradiation for 1 hr further incubated for 48 hrs in drug free medium by MTT assay; type: functional, cell-based; procedure, shortened: as §1
PC-3 [4] = test: […] against human PC-3 cells assessed as reduction in cell viability by measuring difference in IC50 pretreated for 24 hrs followed by blue light irradiation for 1 hr further incubated for 48 hrs in drug free medium by MTT assay; type: functional, cell-based; procedure, shortened: as §1
Pseudomonas aeruginosa [5] = test: Antimicrobial activity against Pseudomonas aeruginosa PA01 assessed as inhibition of microbial growth measured after 24 hrs by broth dilution method; type: functional; conditions: PAO1
Procedure, shortened: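 Broth dilution MIC against P. aeruginosa PAO1. Overnight LB cultures (37 °C, 200 rpm) diluted 100-fold to 10^7 CFU/mL. Two-fold dilution series from 200 to 0.1 μg/mL, 24 h at 37 °C. MIC taken as the lowest concentration with no detectable turbidity. Run at least three times.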

Pseudomonas aeruginosa [6] = test: Photodynamic antimicrobial activity against Pseudomonas aeruginosa PA01 assessed as bacterial eradication at 10 uM incubated for 10 min in dark followed by irradiation with 20J/cm2 light by viability count technique; type: functional, organism-based; conditions: PAO1
Procedure, shortened: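 Photoinactivation assay. Overnight cultures were diluted in 10 mM phosphate buffer, pH 7.4, to ~10^6 CFU/mL. Compound was added at 10 μM and held 10 min in the dark, then irradiated at 410 ± 10 nm (20 J/cm2); dark controls were not irradiated. Survivors were counted on LB agar after overnight 37 °C incubation and reported as CFU/mL; at least three independent experiments.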

PC-3 [7] = test: […] against human PC-3 cells assessed as reduction in cell viability by measuring difference in IC50 pretreated for 24 hrs followed by white light irradiation for 1 hr further incubated for 48 hrs in drug free medium by MTT assay; type: functional, cell-based; procedure, shortened: as §1
[8] = system: Pseudomonas aeruginosa PAO1; test: Binding affinity to Pseudomonas aeruginosa PA01 cell wall at 10 uM incubated for 1 hr in dark
Procedure, shortened: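 Indirect cell-binding assay. Pelleted overnight PAO1 cells were resuspended and diluted 10-fold in PBS, then given compound at 10 μM for 1 h at 37 °C in the dark. After centrifugation, the supernatant visible spectrum (380–700 nm) was compared with the spectrum of each compound alone; a drop in absorbance indicates binding.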

HCT-116 = test: Antitumour activity against human HCT-116 cells assessed as cell growth inhibition at 0.1 to 75 uM incubated for 72 hrs by MTT assay; type: functional, cell-based; conditions: dose 0.1-75 µM
Procedure, shortened: (§2)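 MTT viability assay. Cells were plated at line-specific densities and left to attach 24 h, then exposed 72 h at 37 °C to 0.1–75 μM, eight replicates per concentration, with 0.2% DMSO controls. MTT was added for 3 h at 37 °C, formazan dissolved in DMSO and read at 570 nm. IC50 came from nonlinear regression; mean ± ES of 4/5 independent experiments.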

PC-3 [9] = test: Antitumor activity against human PC-3 cells assessed as cell growth inhibition at 0.1 to 75 uM incubated for 72 hrs by MTT assay; type: functional, cell-based; conditions: dose 0.1-75 µM; procedure, shortened: as §2
PC-3 [10] = test: Antitumor activity against human PC-3 cells assessed as cell growth inhibition incubated for 72 hrs by MTT assay; type: functional, cell-based; conditions: PC-3, 72 h; procedure, shortened: as §2
MDA-MB-231 = test: Antitumour activity against human MDA-MB-231 cells assessed as cell growth inhibition at 0.1 to 75 uM incubated for 72 hrs by MTT assay; type: functional, cell-based; conditions: dose 0.1-75 µM; procedure, shortened: as §2
DU-145 [11] = test: Antitumor activity against human DU-145 cells assessed as cell growth inhibition at 0.1 to 75 uM incubated for 72 hrs by MTT assay; type: functional, cell-based; conditions: dose 0.1-75 µM; procedure, shortened: as §2

Row | MIC (Pseudomonas aeruginosa [5]) [µg/mL] | Activity [8] | IC50 (PC-3 [10]) [nM] | Structure (SMILES) | Activity [1] [µM] | Activity (DU-145 [2]) | Activity (DU-145 [3]) | Activity (PC-3 [4]) | Activity (Pseudomonas aeruginosa [6]) | Activity (PC-3 [7]) | Activity (HCT-116) | Activity (PC-3 [9]) | Activity (MDA-MB-231) | Activity (DU-145 [11])
1 | 25 | Active |  | CCn1cc(C(=O)O)c(=O)c2cc(F)c(N3CCN(CCNc4ccc([N+](=O)[O-])c(C(F)(F)F)c4)CC3)cc21 | 0.2 | inactive | inactive | inactive | inactive | inactive |  |  |  | 
2 | 25 | Active |  | CCn1cc(C(=O)OC)c(=O)c2cc(F)c(N3CCN(c4ccc([N+](=O)[O-])c(C(F)(F)F)c4)CC3)cc21 |  |  |  |  |  |  |  |  |  | 
3 | 25 | Active |  | CCn1cc(C(=O)OC)c(=O)c2cc(F)c(N3CCN(CCCNc4ccc([N+](=O)[O-])c(C(F)(F)F)c4)CC3)cc21 |  |  |  |  |  |  |  |  |  | 
4 | 25 | Active | < 3000 | O=C(O)c1cn(C2CC2)c2cc(N3CCN(CCCNc4ccc([N+](=O)[O-])c(C(F)(F)F)c4)CC3)c(F)cc2c1=O | 6.2 | inactive | inactive | inactive |  | inactive | Active | Active | Active | Active
5 | 25 | Active |  | COC(=O)c1cn(C2CC2)c2cc(N3CCN(CCNc4ccc([N+](=O)[O-])c(C(F)(F)F)c4)CC3)c(F)cc2c1=O |  |  |  |  |  |  | Active | Active | Active | Active
6 | 25 | Active |  | O=C(O)c1cn(C2CC2)c2cc(N3CCN(CCNc4ccc([N+](=O)[O-])c(C(F)(F)F)c4)CC3)c(F)cc2c1=O | 0.5 |  |  |  |  |  | Active | Active | Active | Active
7 | 25 | Active |  | COC(=O)c1cn(C2CC2)c2cc(N3CCN(c4ccc([N+](=O)[O-])c(C(F)(F)F)c4)CC3)c(F)cc2c1=O |  |  |  |  |  |  | Active | Active | Active | Active
8 | 25 | Active |  | CCn1cc(C(=O)OC)c(=O)c2cc(F)c(N3CCN(CCNc4ccc([N+](=O)[O-])c(C(F)(F)F)c4)CC3)cc21 |  |  |  |  |  |  |  |  |  | 
9 | 25 | Active |  | O=C(O)c1cn(C2CC2)c2cc(N3CCN(c4ccc([N+](=O)[O-])c(C(F)(F)F)c4)CC3)c(F)cc2c1=O | 0.6 |  |  |  |  |  | Active | Active | Active | Active
10 | 25 | Active |  | COC(=O)c1cn(C2CC2)c2cc(N3CCN(CCCNc4ccc([N+](=O)[O-])c(C(F)(F)F)c4)CC3)c(F)cc2c1=O |  |  |  |  |  |  | Active | Active | Active | Active
11 | 25 | Active |  | CCn1cc(C(=O)O)c(=O)c2cc(F)c(N3CCN(c4ccc([N+](=O)[O-])c(C(F)(F)F)c4)CC3)cc21 | 3.1 |  |  |  |  |  |  |  |  | 
12 | 25 | Active |  | CCn1cc(C(=O)O)c(=O)c2cc(F)c(N3CCN(CCCNc4ccc([N+](=O)[O-])c(C(F)(F)F)c4)CC3)cc21 | 1.8 |  |  |  |  |  |  |  |  | 
